# In ChEMBL document CHEMBL4014311, “Discovery of a Hepatitis C Virus NS5B Replicase Palm Site Allosteric Inhibitor (BMS-929075) Advanced to Phase 1 Clinical Studies” (J Med Chem, 2017):
# Key:
# [1] = test system: Canis familiaris; test: Toxicity in dog up to 100 mg/kg, po administered as single dose measured up to 2 weeks; format: organism-based, Canis lupus familiaris; conditions: in vivo, 336 h
# [2] = test system: Rattus norvegicus; test: Toxicity in rat up to 100 mg/kg, po administered as single dose measured up to 2 weeks; format: organism-based; conditions: in vivo, 336 h
# [3] = Cytotoxicity against human HuH7 cells after 3 days by CellTiter-Blue assay; format: cell-based, Huh-7
# [4] = molecular target: Sodium channel protein type 5 subunit alpha (Homo sapiens, UniProt Q14524); test: Inhibition of Nav1.5 (unknown origin)
# [5] = Cytotoxicity against human HepG2 cells; format: cell-based
# [6] = Oral bioavailability in Sprague-Dawley rat at 6 mg/kg using docusate sodium/methocel/water formulation by LC/MS/MS analysis; format: ADME, organism-based; conditions: in vivo
# Method in brief: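 Rats were fasted overnight and gavaged with a suspension of spray-dried dispersion (10% w/w drug loading in 0.02:0.5:99.48 docusate/methocel/water), n = 3 per group. Serial EDTA plasma was taken predose to 24 h and assayed by LC/MS/MS. Analysis was noncompartmental: Cmax observed, AUC by linear/log trapezoids, F from dose-normalized PO versus IV AUC.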
# [7] = molecular target: T1, Nuclear receptor subfamily 1 group I member 2 (Homo sapiens, UniProt O75469); test: Transactivation of PXR (unknown origin); format: ADME
# T1 sequence (O75469 whole entry): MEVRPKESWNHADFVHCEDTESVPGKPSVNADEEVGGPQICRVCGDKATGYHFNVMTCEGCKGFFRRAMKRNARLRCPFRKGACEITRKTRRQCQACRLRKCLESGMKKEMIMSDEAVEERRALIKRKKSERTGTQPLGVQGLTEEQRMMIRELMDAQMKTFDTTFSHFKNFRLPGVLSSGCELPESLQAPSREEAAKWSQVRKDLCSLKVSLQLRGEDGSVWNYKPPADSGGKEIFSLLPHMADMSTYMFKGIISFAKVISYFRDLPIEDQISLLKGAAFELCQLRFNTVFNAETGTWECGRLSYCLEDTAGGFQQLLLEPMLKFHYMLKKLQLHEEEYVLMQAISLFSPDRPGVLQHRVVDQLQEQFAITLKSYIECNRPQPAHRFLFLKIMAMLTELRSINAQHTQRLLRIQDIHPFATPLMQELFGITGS
# [8] = molecular target: Voltage-dependent L-type calcium channel subunit alpha-1C (Homo sapiens, UniProt Q13936); test: Inhibition of Cav1.2 (unknown origin)
# [9] = Protein binding in human serum; format: ADME, cell-free; conditions: read-out: PB (converted)
# [10] = Half life in rat liver microsomes; format: ADME, microsome
# [11] = Drug uptake in Sprague-Dawley rat liver at 6 mg/kg, po administered via gavage after 24 hrs by LC/MS/MS analysis; format: ADME, organism-based; conditions: read-out: Drug uptake
# Method in brief: (§1)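 Fasted rats were dosed orally in 90:10 PEG-400/ethanol; 6 h livers came from satellite animals. In the screening variant, n = 2 and plasma was taken to 6 h with livers at the terminal point. Livers were rinsed, blotted, weighed and homogenized in 2 volumes of 80% acetonitrile in HBSS per gram, then centrifuged. Supernatant and plasma were analysed by LC/MS/MS.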
# [12] = Drug uptake in Sprague-Dawley rat liver at 6 mg/kg, po via gavage after 6 hrs by LC-MS/MS analysis; format: ADME, organism-based; conditions: read-out: Drug uptake; method in brief: as §1
# [13] = test system: Hepatitis C virus; test: Antiviral activity against HCV genotype 4a infected in human HuH7 cells after 3 days by luciferase reporter assay; format: functional, cell-based, Hepacivirus hominis; conditions: Huh-7, 72 h
# [14] = molecular target: T2, Voltage-gated inwardly rectifying potassium channel KCNH2 (Homo sapiens, UniProt Q12809); test: Inhibition of human ERG by thallium flux assay
# [15] = AUC in Sprague-Dawley rat at 6 mg/kg, po administered via gavage by LC/MS/MS analysis; format: ADME, organism-based; conditions: in vivo
# Method in brief: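 Rats were fasted overnight with free access to water, then dosed by gastric gavage with an […] solution in 90:10 PEG-400/ethanol (v/v), n = 3 per group. EDTA plasma was sampled predose and at 15, 30, 45, 60 min and 2, 4, 6, 8, 24 h, then assayed by LC/MS/MS. Parameters come from noncompartmental analysis: Cmax observed directly, AUC by linear/log trapezoidal summation, F as dose-normalized PO/IV AUC ratio.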
# [16] = molecular target: T2, Voltage-gated inwardly rectifying potassium channel KCNH2; test: Inhibition of human ERG by patch clamp assay
# [17] = Membrane permeability at pH 7.4 by PAMPA; format: physicochemical; conditions: read-out: permeability
# [18] = test system: Hepatitis C virus; test: Antiviral activity against HCV genotype 3a infected in human HuH7 cells after 3 days by luciferase reporter assay; format: functional, cell-based, Hepacivirus hominis; conditions: Huh-7, 72 h
# [19] = test system: Hepatitis C virus; test: Antiviral activity against HCV genotype 1b infected in human HuH7 cells after 3 days by luciferase reporter assay; format: functional, cell-based, Hepacivirus hominis; conditions: Hepatitis C virus, genotype 1b, Huh-7, 72 h; read-out: EC50
# [20] = molecular target: T3, Cytochrome P450 2C8 (Homo sapiens, UniProt P10632); test: Inhibition of microsomal CYP2C8 (unknown origin); format: ADME
# T3 sequence (P10632 whole entry): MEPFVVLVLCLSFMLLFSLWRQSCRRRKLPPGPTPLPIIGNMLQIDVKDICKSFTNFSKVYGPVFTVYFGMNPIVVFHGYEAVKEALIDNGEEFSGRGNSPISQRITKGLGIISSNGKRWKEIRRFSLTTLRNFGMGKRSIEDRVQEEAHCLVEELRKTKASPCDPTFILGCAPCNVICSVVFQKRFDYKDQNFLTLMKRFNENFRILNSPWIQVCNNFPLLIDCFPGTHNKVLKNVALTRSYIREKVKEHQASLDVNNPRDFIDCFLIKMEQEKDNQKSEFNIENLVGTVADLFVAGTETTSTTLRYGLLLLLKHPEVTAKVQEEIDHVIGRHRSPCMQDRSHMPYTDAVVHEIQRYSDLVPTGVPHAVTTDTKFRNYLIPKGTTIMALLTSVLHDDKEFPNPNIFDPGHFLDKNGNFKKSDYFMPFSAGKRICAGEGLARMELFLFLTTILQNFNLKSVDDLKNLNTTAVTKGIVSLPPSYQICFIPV
# [21] = Ratio of drug uptake in Sprague-Dawley rat liver to plasma at 6 mg/kg, po administered via gavage after 24 hrs by LC/MS/MS analysis; format: ADME, organism-based
# Method in brief: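 Rats fasted overnight, then dosed by gavage at 6 mg/kg in 90:10 PEG-400/ethanol (v/v). Plasma sampled serially from cannula into EDTA tubes predose and at 15, 30, 45, 60 min and 2, 4, 6, 8, 24 h; n = 3. Livers removed at 6 h (satellite animals) and 24 h, homogenized in 80% acetonitrile/HBSS, assayed by LC/MS/MS. Tmax taken directly from observed data.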
# [22] = Volume of distribution at steady state in Sprague-Dawley rat at 2 mg/kg, iv by LC/MS/MS analysis; format: ADME, organism-based; conditions: Sprague-Dawley, in vivo, read-out: Vdss
# Method in brief: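 Rats received a 2 mg/kg IV dose in 90:10 PEG-400/ethanol as a 10 min constant-rate jugular infusion. Blood collected predose and at 10, 15, 30, 45, 60 min and 2, 4, 6, 8, 24 h; n = 3. Plasma analyzed by LC/MS/MS. Vss derived by noncompartmental analysis of IV data.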
# [23] = Protein binding in monkey serum; format: ADME, cell-free, Macaca mulatta; conditions: rhesus monkey, read-out: PB (converted)
# T2 sequence (Q12809 whole entry): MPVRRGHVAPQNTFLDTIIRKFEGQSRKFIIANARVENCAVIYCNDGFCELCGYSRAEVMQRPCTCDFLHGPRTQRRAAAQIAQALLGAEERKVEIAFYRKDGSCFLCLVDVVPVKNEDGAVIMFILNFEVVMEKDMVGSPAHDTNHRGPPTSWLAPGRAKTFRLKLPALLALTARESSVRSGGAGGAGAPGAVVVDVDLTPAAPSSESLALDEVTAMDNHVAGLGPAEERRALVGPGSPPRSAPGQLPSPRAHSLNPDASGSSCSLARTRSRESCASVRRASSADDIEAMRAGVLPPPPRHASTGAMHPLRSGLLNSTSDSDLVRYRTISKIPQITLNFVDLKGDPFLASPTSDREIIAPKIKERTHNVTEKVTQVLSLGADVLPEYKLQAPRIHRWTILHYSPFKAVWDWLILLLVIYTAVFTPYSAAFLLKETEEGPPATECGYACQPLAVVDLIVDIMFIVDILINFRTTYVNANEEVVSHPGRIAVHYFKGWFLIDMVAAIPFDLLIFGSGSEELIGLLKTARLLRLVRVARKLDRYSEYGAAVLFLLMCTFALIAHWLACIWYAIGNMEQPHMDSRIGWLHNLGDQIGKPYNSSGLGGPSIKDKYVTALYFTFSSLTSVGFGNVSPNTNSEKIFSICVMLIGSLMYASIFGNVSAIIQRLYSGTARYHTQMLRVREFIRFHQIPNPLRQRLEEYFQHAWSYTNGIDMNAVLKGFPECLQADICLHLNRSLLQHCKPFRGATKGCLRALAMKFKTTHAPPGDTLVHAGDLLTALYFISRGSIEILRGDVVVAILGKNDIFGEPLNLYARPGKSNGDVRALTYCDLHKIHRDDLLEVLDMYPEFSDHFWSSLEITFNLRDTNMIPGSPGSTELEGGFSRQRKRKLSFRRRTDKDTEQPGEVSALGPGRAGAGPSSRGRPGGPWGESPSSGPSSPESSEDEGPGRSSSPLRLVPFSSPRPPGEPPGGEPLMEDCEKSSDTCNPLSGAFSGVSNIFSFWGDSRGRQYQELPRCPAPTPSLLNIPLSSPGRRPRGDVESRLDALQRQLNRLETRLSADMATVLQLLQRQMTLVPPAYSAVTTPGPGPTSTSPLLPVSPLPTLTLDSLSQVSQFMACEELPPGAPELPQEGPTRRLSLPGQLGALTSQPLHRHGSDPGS
# Sequence of Voltage-dependent L-type calcium channel subunit alpha-1C (Q13936 whole entry): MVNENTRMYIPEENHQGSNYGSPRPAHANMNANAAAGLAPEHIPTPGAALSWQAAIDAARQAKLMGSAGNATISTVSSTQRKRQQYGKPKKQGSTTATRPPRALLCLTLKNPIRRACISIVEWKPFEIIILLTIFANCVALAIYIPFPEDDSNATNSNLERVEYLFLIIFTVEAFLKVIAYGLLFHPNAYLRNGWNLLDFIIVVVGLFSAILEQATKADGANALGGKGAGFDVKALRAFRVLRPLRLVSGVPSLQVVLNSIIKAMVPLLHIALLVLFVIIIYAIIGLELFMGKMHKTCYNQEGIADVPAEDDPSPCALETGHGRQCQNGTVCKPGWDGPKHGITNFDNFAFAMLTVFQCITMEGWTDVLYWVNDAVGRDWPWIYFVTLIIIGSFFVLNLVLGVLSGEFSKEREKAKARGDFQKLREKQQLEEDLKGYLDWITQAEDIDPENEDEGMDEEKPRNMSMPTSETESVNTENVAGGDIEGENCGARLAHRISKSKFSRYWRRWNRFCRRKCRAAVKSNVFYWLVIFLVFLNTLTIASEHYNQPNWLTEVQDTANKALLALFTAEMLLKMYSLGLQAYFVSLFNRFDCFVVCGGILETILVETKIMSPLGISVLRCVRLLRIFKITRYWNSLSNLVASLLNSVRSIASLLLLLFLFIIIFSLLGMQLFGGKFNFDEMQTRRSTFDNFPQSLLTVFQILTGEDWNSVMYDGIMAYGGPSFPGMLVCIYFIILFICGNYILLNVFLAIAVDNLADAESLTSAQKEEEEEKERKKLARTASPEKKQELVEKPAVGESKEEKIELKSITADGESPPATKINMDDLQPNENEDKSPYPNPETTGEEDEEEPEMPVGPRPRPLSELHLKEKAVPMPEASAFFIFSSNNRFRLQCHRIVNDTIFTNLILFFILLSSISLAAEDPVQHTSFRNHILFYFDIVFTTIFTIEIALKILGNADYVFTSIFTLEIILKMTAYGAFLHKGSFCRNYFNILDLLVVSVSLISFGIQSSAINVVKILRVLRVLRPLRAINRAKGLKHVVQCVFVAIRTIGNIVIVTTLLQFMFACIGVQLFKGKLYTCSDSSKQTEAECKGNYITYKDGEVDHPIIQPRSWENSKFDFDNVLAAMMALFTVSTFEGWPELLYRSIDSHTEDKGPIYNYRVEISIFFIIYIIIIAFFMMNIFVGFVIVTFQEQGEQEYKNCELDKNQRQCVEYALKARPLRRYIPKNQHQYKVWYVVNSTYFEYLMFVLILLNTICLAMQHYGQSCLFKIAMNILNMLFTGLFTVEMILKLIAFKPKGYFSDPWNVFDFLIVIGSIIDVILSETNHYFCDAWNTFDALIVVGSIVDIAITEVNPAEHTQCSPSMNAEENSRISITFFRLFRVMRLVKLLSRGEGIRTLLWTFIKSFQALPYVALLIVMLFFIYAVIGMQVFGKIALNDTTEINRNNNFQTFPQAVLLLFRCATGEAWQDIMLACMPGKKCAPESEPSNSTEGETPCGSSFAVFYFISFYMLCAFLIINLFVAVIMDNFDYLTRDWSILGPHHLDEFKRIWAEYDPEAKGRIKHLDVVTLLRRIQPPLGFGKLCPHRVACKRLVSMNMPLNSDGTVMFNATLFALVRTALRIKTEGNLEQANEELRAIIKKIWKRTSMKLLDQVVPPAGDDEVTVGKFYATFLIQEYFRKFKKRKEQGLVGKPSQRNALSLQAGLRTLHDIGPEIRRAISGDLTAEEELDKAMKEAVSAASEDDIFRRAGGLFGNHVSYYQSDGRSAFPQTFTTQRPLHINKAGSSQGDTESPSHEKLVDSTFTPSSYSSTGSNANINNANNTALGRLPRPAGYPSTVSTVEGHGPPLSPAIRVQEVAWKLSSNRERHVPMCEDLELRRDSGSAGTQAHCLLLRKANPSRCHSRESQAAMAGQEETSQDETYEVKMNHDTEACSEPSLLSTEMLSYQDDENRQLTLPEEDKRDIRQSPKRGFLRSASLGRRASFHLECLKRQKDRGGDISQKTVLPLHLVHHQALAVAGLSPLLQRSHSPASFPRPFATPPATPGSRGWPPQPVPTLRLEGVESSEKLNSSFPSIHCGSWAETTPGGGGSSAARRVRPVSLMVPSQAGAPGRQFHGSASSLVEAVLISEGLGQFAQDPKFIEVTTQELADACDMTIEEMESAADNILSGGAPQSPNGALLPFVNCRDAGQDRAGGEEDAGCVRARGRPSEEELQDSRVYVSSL
structure (smiles),measurement,setting,value
CNC(=O)c1c(-c2ccc(F)cc2)oc2ccc(-c3cc(C(=O)NC4(c5ncccn5)CC4)ccc3C)c(F)c12 [BMS-929075],Activity,[1],Non-Toxic
same,Activity,[2],Non-Toxic
same,CC50 at 72 h,[3],60 µM
same,inhibition (INH),[4],Not Active
same,CC50,[5],> 12.5 µM
same,bioavailability,[6],> 100%
same,EC50,[7],> 50 µM
same,inhibition (INH),[8],Not Active
same,fraction unbound,[9],0.018
same,half-life,[10],> 2 h
same,concentration at 24 h,[11],1.12 µM
same,concentration at 6 h,[12],15.1 µM
same,EC50,[13],0.003 µM
same,IC50,[14],24 µM
same,AUC,[15],54.5 µM·h
same,IC50,[16],18 µM
same,Papp,[17],97.2 ×10⁻⁶ cm/s
same,EC50,[18],0.022 µM
same,EC50,[19],0.004 µM
same,IC50,[20],6.7 µM
same,Kp at 24 h,[21],1.6
same,Vd,[22],0.7 L/kg
same,fraction unbound,[23],0.028
